The nature of data set [1]: folding enthalpy; higher = less favourable; fluorescence melt of hairpins on a sequencing array, two-state fit. As to conditions: sodium 0.088 M. The method in brief:
(§1)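 Folding enthalpy and melting temperature come from bootstrapped two-state fits to Cy3 fluorescence of library hairpins carrying annealed Cy3 and quencher oligos on a sequenced MiSeq flow cell. Imaging was done in 50 mM Na-HEPES pH 8.0, 25 mM NaCl, stepping by 2.5 °C up to 60 °C, and signals were normalised to pre-quench Cy3 and to control constructs. Results of four replicates were combined by inverse variance, and fitted temperatures were raised by 9.35 °C to match UV melts.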

Data set [2] is described as follows: melting temperature; fluorescence melt of hairpins on a sequencing array, two-state fit, raised by 9.35 °C to match UV melts. As to conditions: sodium 0.088 M. The method in brief: as §1

Consider GATCTATTCATAGATC ((((((....)))))), for which, in data set [1], the folding enthalpy is -35.8 kcal/mol. In addition, the Tm in data set [2] worked out at 49.9 °C.
On to GATCTATTCCTAGATC ((((((....)))))), for which, in data set [1], the folding enthalpy was -29.9 kcal/mol. Moreover, the Tm in data set [2] came out at 40.4 °C.
The matching figures for GATCTATTGGTAGATC ((((((....)))))): -30.4 kcal/mol and 44.2 °C.
Taken in the same sequence, the figures for GATCTATTGTTAGATC ((((((....)))))) were -35.9 kcal/mol and 42.5 °C.
The matching figures for GATCTATTTTAGATC ((((((...)))))): -32.7 kcal/mol and 41.7 °C.
As for GATCTCAAAGAGATC ((((((...)))))), the folding enthalpy in data set [1] was -37.6 kcal/mol. Further, the Tm in data set [2] amounted to 55.2 °C.
Regarding GATCTCAACAGAGATC ((((((....)))))), in data set [1], the folding enthalpy is -44.3 kcal/mol. Also, the Tm in data set [2] turned out to be 54.9 °C.
Taken in the same sequence, the figures for GATCTCAATAGAGATC ((((((....)))))) were -38.5 kcal/mol and 53.3 °C.
Consider GATCTCAATCGAGATC ((((((....)))))), for which the folding enthalpy in data set [1] is -43.7 kcal/mol. For the same sequence, the Tm in data set [2] worked out at 52.2 °C.
On to GATCTCAATTGAGATC ((((((....)))))), for which the folding enthalpy in data set [1] was -38 kcal/mol. For the same sequence, the Tm in data set [2] came out at 53.1 °C.
Taken in the same sequence, the figures for GATCTCACAGGAGATC ((((((....)))))) were -34 kcal/mol and 51.7 °C.
Taken in the same sequence, the figures for GATCTCACCGAGATC ((((((...)))))) were -36.5 kcal/mol and 55.2 °C.
GATCTCACGAGAGATC ((((((....)))))): in data set [1], the folding enthalpy was -39.5 kcal/mol. The Tm in data set [2] turned out to be 52.3 °C.
Taken in the same sequence, the figures for GATCTCACGCGAGATC ((((((....)))))) were -41.7 kcal/mol and 52.7 °C.
Taken in the same sequence, the figures for GATCTCAGGTGAGATC ((((((....)))))) were -32.2 kcal/mol and 53.6 °C.
Taken in the same sequence, the figures for GATCTCATACGAGATC ((((((....)))))) were -37.8 kcal/mol and 52.6 °C.
With GATCTCCAACGAGATC ((((((....)))))), the folding enthalpy in data set [1] is -39.3 kcal/mol. In data set [2], the Tm worked out at 49.8 °C.
In the case of GATCTCCACTGAGATC ((((((....)))))), the folding enthalpy in data set [1] is -40.7 kcal/mol. In data set [2], the Tm is 51.7 °C.
Taken in the same sequence, the figures for GATCTCCAGCGAGATC ((((((....)))))) were -30.6 kcal/mol and 50 °C.
The matching figures for GATCTCCCACGAGATC ((((((....)))))): -40.3 kcal/mol and 50.5 °C.
GATCTCCCGAAAGGGATC (((..(((....)))))): the folding enthalpy in data set [1] was -9.21 kcal/mol. In addition, the Tm in data set [2] came out at 29.6 °C.
Taken in the same sequence, the figures for GATCTCCCGCGAGATC ((((((....)))))) were -32.3 kcal/mol and 52.7 °C.
Consider GATCTCCCGTGAGATC ((((((....)))))), for which the folding enthalpy in data set [1] is -35.4 kcal/mol. The Tm in data set [2] turned out to be 52.5 °C.
Taken in the same sequence, the figures for GATCTCCGAAAGGATATC (((.(((....))).))) were -31.9 kcal/mol and 39.3 °C.
The matching figures for GATCTCCGAGGAGATC ((((((....)))))): -37.8 kcal/mol and 60.4 °C.
The matching figures for GATCTCCGCTGAGATC ((((((....)))))): -32.5 kcal/mol and 53.1 °C.
Regarding GATCTCCGGTGAGATC ((((((....)))))), the folding enthalpy in data set [1] was -35.5 kcal/mol. Further, the Tm in data set [2] turned out to be 52 °C.
The matching figures for GATCTCCTGGAGATC ((((((...)))))): -37.3 kcal/mol and 53.2 °C.
Taken in the same sequence, the figures for GATCTCCTTGAGATC ((((((...)))))) were -40.6 kcal/mol and 54.4 °C.
The matching figures for GATCTCGACAGAGATC ((((((....)))))): -41.9 kcal/mol and 66.8 °C.
On to GATCTCGAGGGAGATC ((((((....)))))), for which the folding enthalpy in data set [1] was -19.9 kcal/mol. For the same sequence, the Tm in data set [2] amounted to 51.7 °C.
Regarding GATCTCGCACGAGATC ((((((....)))))), the folding enthalpy in data set [1] is -44.6 kcal/mol. The Tm in data set [2] is 61 °C.
The matching figures for GATCTCGCCGAGATC ((((((...)))))): -37 kcal/mol and 55.2 °C.
Taken in the same sequence, the figures for GATCTCGCGAAAGCGATC (((..(((....)))))) were -5.91 kcal/mol and 28.1 °C.
Taken in the same sequence, the figures for GATCTCGGCGAGATC ((((((...)))))) were -35.8 kcal/mol and 59.6 °C.
As to GATCTCGGGCGAGATC ((((((....)))))), the folding enthalpy in data set [1] is -30.4 kcal/mol. For the same sequence, the Tm in data set [2] was 55.2 °C.
The matching figures for GATCTCTAAAGAGATC ((((((....)))))): -33.4 kcal/mol and 51.4 °C.
Taken in the same sequence, the figures for GATCTCTACTGAGATC ((((((....)))))) were -41.6 kcal/mol and 53.2 °C.

(Values after the array DNA melting data of Ke et al. (doi:10.1101/2024.01.08.574731).)
